Series [1] is described as follows: melting temperature; fluorescence melt of hairpins on a sequencing array, two-state fit, raised by 9.35 °C to match UV melts. The following applies: sodium 0.088 M. In short, it runs like this:
(§1)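 Melting temperature and folding enthalpy were obtained by bootstrapped two-state fitting. Fits used Cy3 fluorescence of library hairpins with annealed Cy3 and quencher oligos on a sequenced MiSeq flow cell, imaged in 50 mM Na-HEPES pH 8.0, 25 mM NaCl in 2.5 °C steps up to 60 °C and normalised to pre-quench Cy3 and control constructs. Four replicates were combined by inverse-variance weighting, and fitted temperatures were raised by 9.35 °C to match UV melts.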

A short description of series [2]: folding enthalpy; higher = less favourable; fluorescence melt of hairpins on a sequencing array, two-state fit. The following applies: sodium 0.088 M. In short, it runs like this:
as §1

In the case of GTCAAAGGAAACTTCGAC (((.(((....))).))), in series [1], the Tm was 31.1 °C. For the same sequence, the folding enthalpy in series [2] is -19.4 kcal/mol.
Turning to GTCAAATCGAAAGATGAC (((..(((....)))))), in series [1], the Tm stood at 35.6 °C. Also, in series [2], the folding enthalpy is -16.1 kcal/mol.
For GTCAACCGAAAGGTGGAC (((.(((....))).))), in that order: 56.2 °C and -30.5 kcal/mol.
In the same order, the values of GTCAACGAAAGTTAGGAC ((((((....)))..))) are 31.8 °C and -17.1 kcal/mol.
As to GTCAACGAAAGTTCTGAC ((((((....)))..))), in series [1], the Tm came to 25.9 °C. For the same sequence, in series [2], the folding enthalpy was -13.3 kcal/mol.
In the same order, the values of GTCAACGAAAGTTGCGAC ((((((....)))..))) are 46.6 °C and -17.7 kcal/mol.
Consider GTCAACGAAAGTTGGGAC ((((((....)))..))), for which the Tm in series [1] worked out at 32.7 °C. For the same sequence, in series [2], the folding enthalpy was -11.5 kcal/mol.
Take GTCAACGAAAGTTTAGAC ((((((....)))..))): the Tm in series [1] was 31.3 °C. For the same sequence, in series [2], the folding enthalpy was -16.1 kcal/mol.
Consider GTCAACGGAAACATTGAC (((((.(....).))))), for which the Tm in series [1] stood at 35.6 °C. In addition, the folding enthalpy in series [2] is -26.4 kcal/mol.
In the same order, the values of GTCAACTCGAAAGAGGAC (((..(((....)))))) are 33.2 °C and -20.3 kcal/mol.
In the same order, the values of GTCAAGGGAAACCCTGAC ((((.((....)).)))) are 43.7 °C and -33.8 kcal/mol.
In the same order, the values of GTCAAGTCGAAAGACGAC (((..(((....)))))) are 41.9 °C and -15.4 kcal/mol.
For GTCAATCCGAAAGGAGAC (((..(((....)))))), the Tm in series [1] stood at 32.5 °C. Besides, in series [2], the folding enthalpy was -20.3 kcal/mol.
In the same order, the values of GTCAATCGAAAGATAGAC (((.(((....))).))) are 43.5 °C and -28.2 kcal/mol.
In the case of GTCAATGGAAACATTGGC (.(((((....))))).), the Tm in series [1] worked out at 48.4 °C. The folding enthalpy in series [2] is -27.7 kcal/mol.
GTCACATCGAAAGATGAC (((..(((....)))))): the Tm in series [1] worked out at 30.2 °C. In series [2], the folding enthalpy is -12.8 kcal/mol.
GTCACCGAAAGGTCAGAC ((((((....)))..))): the Tm in series [1] came to 32.2 °C. Further, in series [2], the folding enthalpy is -14.5 kcal/mol.
In the same order, the values of GTCACCGAAAGGTTAGAC ((((((....)))..))) are 39.4 °C and -17.1 kcal/mol.
In the same order, the values of GTCACGGGAAACCGTAAC ((.((((....)))).)) are 36.1 °C and -16.5 kcal/mol.
For GTCACTCGAAAGAGGAC (((.(((....)))))), in that order: 45.8 °C and -23.9 kcal/mol.
As to GTCACTGAAAAGTGAC ((((((....)))))), in series [1], the Tm was 63.3 °C. Further, the folding enthalpy in series [2] was -33.2 kcal/mol.
For GTCACTGGAAACAATGAC ((((.((....)).)))), in that order: 35 °C and -21.6 kcal/mol.
For GTCACTGGAAACAGCGAC (((.(((....))).))), in that order: 47.2 °C and -35.2 kcal/mol.
In the same order, the values of GTCAGACGAAAGTCCGAC (((.(((....))).))) are 48.6 °C and -26.5 kcal/mol.
Consider GTCAGAGGAAACTCCGAC (((.(((....))).))), for which, in series [1], the Tm amounted to 34.7 °C. Also, in series [2], the folding enthalpy was -25.3 kcal/mol.
For GTCAGAGGAAACTCTGAC (((((((....))))))), in that order: 61.7 °C and -37.9 kcal/mol.
For GTCAGCCCGAAAGGGGAC (((..(((....)))))), in that order: 42.4 °C and -13.7 kcal/mol.
With GTCAGCGAAAGCTACGAC ((((((....)))..))), the Tm in series [1] came to 41 °C. Moreover, the folding enthalpy in series [2] is -16.8 kcal/mol.
Turning to GTCAGCGAAAGCTGGAC ((((((....))).))), the Tm in series [1] turned out to be 53.1 °C. In addition, the folding enthalpy in series [2] was -14.4 kcal/mol.
In the same order, the values of GTCAGCGAAAGCTGTGAC ((((((....)))..))) are 39.5 °C and -10.3 kcal/mol.
As to GTCAGCGAAAGCTTTGAC ((((((....)))..))), the Tm in series [1] is 35 °C. The folding enthalpy in series [2] was -15.3 kcal/mol.
In the same order, the values of GTCAGCGGAAACGCCAAC ((..(((....)))..)) are 21.8 °C and -7.36 kcal/mol.
For the sequence GTCAGGCGAAAGCCGGAC (((.(((....))).))), in series [1], the Tm came out at 69.1 °C. Besides, in series [2], the folding enthalpy is -24.7 kcal/mol.
Turning to GTCAGGGGAAACCCCAAC ((..(((....)))..)), in series [1], the Tm turned out to be 28.3 °C. Also, in series [2], the folding enthalpy is -11.7 kcal/mol.
As for GTCAGGGGAAACCCTAAC ((.((((....)))).)), the Tm in series [1] is 29.6 °C. For the same sequence, the folding enthalpy in series [2] is -14.5 kcal/mol.
For GTCAGTCGAAAGACGAC (((.(((....)))))), in series [1], the Tm was determined as 53.1 °C. Moreover, the folding enthalpy in series [2] was -32 kcal/mol.
In the same order, the values of GTCAGTGAAAACTGAC ((((((....)))))) are 60.5 °C and -35.6 kcal/mol.
For GTCAGTGGAAACACTGGC (.(((((....))))).), the Tm in series [1] is 54.7 °C. The folding enthalpy in series [2] was -24.8 kcal/mol.
As to GTCATAGAAATATGAC ((((((....)))))), the Tm in series [1] stood at 45.6 °C. Also, the folding enthalpy in series [2] is -30.2 kcal/mol.
For GTCATCGAAAGATAGAC ((((((....))).))), in that order: 39.7 °C and -24.6 kcal/mol.
In the same order, the values of GTCATCGAAAGATAGGAC ((((((....)))..))) are 30.9 °C and -15.7 kcal/mol.
Regarding GTCATCGAAAGATGGGAC ((((((....)))..))), the Tm in series [1] was determined as 34.1 °C. In addition, the folding enthalpy in series [2] was -14.4 kcal/mol.
For GTCATCGAAAGATTGGAC ((((((....)))..))), in that order: 30.9 °C and -17.7 kcal/mol.
In the same order, the values of GTCATGCCGAAAGGCGAC (((..(((....)))))) are 41.3 °C and -12.3 kcal/mol.
For GTCATGGAAACATGAC ((((((....)))))), in series [1], the Tm was determined as 56.1 °C. Also, the folding enthalpy in series [2] is -34.5 kcal/mol.
As for GTCATGGGAAACTATGGC (.(((.(....).))).), in series [1], the Tm was found to be 32.1 °C. For the same sequence, the folding enthalpy in series [2] is -22.4 kcal/mol.
As for GTCATGTCGAAAGACGAC (((..(((....)))))), in series [1], the Tm turned out to be 38 °C. In series [2], the folding enthalpy is -14.8 kcal/mol.
GTCATTACGAAAGTAGAC (((..(((....)))))): in series [1], the Tm was 26.7 °C. The folding enthalpy in series [2] is -9.42 kcal/mol.
With GTCATTCGAAAGAAGAC (((.(((....)))))), in series [1], the Tm came out at 33 °C. Besides, the folding enthalpy in series [2] is -16.5 kcal/mol.
For GTCATTCGAAAGAAGGAC (((.(((....))).))), in that order: 51.9 °C and -42.5 kcal/mol.
GTCCAAACGAAAGTTGAC (((..(((....)))))): the Tm in series [1] is 31.6 °C. Also, the folding enthalpy in series [2] is -16.8 kcal/mol.
In the same order, the values of GTCCAAGGAAACTCGGAC ((((.((....)).)))) are 38.8 °C and -30.6 kcal/mol.
In the same order, the values of GTCCAAGGAAACTTAGAC (((.(((....))).))) are 24.5 °C and -13.7 kcal/mol.
In the same order, the values of GTCCACGAAAGTGTAGAC ((((((....)))..))) are 38.9 °C and -20.1 kcal/mol.
On to GTCCACGCGAAAGCGGAC (((..(((....)))))), for which the Tm in series [1] turned out to be 45.8 °C. Also, the folding enthalpy in series [2] was -12.9 kcal/mol.
In the same order, the values of GTCCAGGGAAACCCAGAC (((..((....))..))) are 31.4 °C and -17.4 kcal/mol.
Take GTCCAGGGAAACCCGGAC ((((.((....)).)))): in series [1], the Tm amounted to 51 °C. Moreover, the folding enthalpy in series [2] is -36.1 kcal/mol.
For GTCCAGGGAAACCTAGAC (((.(((....))).))), in that order: 33.3 °C and -19 kcal/mol.
Regarding GTCCAGGGAAACTTGGGC (.(((.(....).))).), the Tm in series [1] was 34.7 °C. For the same sequence, the folding enthalpy in series [2] is -29 kcal/mol.
In the same order, the values of GTCCATCGAAAGATTGAC (((.(((....))).))) are 39.7 °C and -34.1 kcal/mol.
In the same order, the values of GTCCATGCGAAAGCAGAC (((..(((....)))))) are 35.3 °C and -12.9 kcal/mol.
For GTCCATGGAAACATAGAC (((.(((....))).))), in series [1], the Tm stood at 30.1 °C. Besides, the folding enthalpy in series [2] was -17.3 kcal/mol.
Regarding GTCCCACGAAAGTGGAC (((.(((....)))))), the Tm in series [1] stood at 49.9 °C. For the same sequence, in series [2], the folding enthalpy was -13.1 kcal/mol.
For GTCCCCGAAAGGGCGGAC ((((((....)))..))), in that order: 42.8 °C and -15.4 kcal/mol.
In the same order, the values of GTCCCCGAAAGGGGGAC ((((((....))).))) are 68.5 °C and -17.1 kcal/mol.
For GTCCCCGAAAGGGTGAC ((((((....))).))), in that order: 53.3 °C and -22.6 kcal/mol.
Take GTCCCCGGAAACGAGGAC ((((.((....)).)))): the Tm in series [1] came out at 48 °C. Also, in series [2], the folding enthalpy was -32.1 kcal/mol.
As for GTCCCCGGAAACGGAGAC (((.(((....))).))), in series [1], the Tm stood at 47.7 °C. Moreover, in series [2], the folding enthalpy is -28 kcal/mol.
For GTCCCGGGAAACCGGAAC ((.((((....)))).)), in that order: 44.4 °C and -14.9 kcal/mol.
For GTCCCTACGAAAGTAGAC (((..(((....)))))), in that order: 25.9 °C and -9.91 kcal/mol.
In the same order, the values of GTCCCTCGAAAGAGTGAC (((.(((....))).))) are 45.3 °C and -31.9 kcal/mol.
On to GTCCCTGCGAAAGCAGAC (((..(((....)))))), for which the Tm in series [1] is 32.2 °C. Moreover, the folding enthalpy in series [2] is -7.38 kcal/mol.
In the same order, the values of GTCCCTGGAAACAAGGAC ((((.((....)).)))) are 34.7 °C and -20 kcal/mol.

The values are drawn from the array DNA melting data of Ke et al. (doi:10.1101/2024.01.08.574731).
